# Reference: PubChem BioAssay
# Calls of active or inactive are those of the source.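 How the source made its calls, unless noted: active means current rise at least 3 SD above the untreated control mean in each of two repeat wells; inactive means the rest.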
# Legend:
# [1] = thallium flux activation in parental CHO cells, counter-screen for KCNQ1 potentiator project (AID 493006;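 active means duplicate-averaged activation above buffer control mean plus 5 SD of those controls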); conditions: parental CHO-K1 cells, FluxOR thallium flux, at 10 µM; stronger effect = higher value
# Outline: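 Test system: parental CHO-K1 cells, FluxOR dye-loaded / Probe or stimulus: potassium plus thallium depolarizing stimulus, 5x stock 12.5 mM K2SO4, Tl2SO4 / Timing: overnight 37 °C plating, 90 min dye, 20 min dark compound / Measured by: kinetic thallium-flux fluorescence / Read-out: max-minus-min fluorescence over baseline, percent of buffer-to-R-L3 span / Benchmarks: buffer and R-L3 controls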
# [2] = target: Potassium voltage-gated channel subfamily KQT member 1 (Homo sapiens) (UniProt P51787); assay: KCNQ1 potassium channel potentiators, confirmation, FluxOR thallium flux, CHO cells, duplicates (AID 493007;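 active means potentiation averaged over duplicate wells exceeding buffer-only control mean by more than 3 SD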;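 on outcome: cells depolarized by a potassium plus thallium sulfate stimulus after compound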;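 on potentiation: 0% = buffer-only wells and 100% = R-L3 activator control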); conditions: KCNQ1 cell line, FluxOR thallium flux fluorescence, at 10 µM; stronger effect = higher value, % of reference activator effect, buffer zero
# Chain of Potassium voltage-gated channel subfamily KQT member 1 (Homo sapiens) (P51787 whole entry, looked up): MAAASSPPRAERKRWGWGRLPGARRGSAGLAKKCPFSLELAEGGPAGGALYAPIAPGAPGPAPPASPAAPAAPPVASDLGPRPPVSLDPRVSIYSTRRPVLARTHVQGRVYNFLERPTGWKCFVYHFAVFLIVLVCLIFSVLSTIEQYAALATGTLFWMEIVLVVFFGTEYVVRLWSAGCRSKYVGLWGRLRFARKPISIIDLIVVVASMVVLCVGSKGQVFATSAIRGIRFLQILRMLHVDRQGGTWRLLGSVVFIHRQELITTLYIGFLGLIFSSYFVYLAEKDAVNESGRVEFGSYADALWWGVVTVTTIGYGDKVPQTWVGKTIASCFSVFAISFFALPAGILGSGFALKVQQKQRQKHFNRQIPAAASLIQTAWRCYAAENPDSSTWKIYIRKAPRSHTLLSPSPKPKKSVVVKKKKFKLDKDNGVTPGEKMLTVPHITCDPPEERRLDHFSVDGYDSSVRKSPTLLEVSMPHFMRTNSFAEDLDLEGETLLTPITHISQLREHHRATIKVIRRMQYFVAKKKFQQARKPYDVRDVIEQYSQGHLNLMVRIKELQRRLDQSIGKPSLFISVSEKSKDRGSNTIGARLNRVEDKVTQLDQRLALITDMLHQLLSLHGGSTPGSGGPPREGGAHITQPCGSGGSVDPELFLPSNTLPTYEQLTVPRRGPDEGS
# Outline: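 Assay system: CHO cells carrying KCNQ1 | Controls: Buffer and R-L3 controls | Schedule: FluxOR dye loading 90 min, compound exposure 20 min, room temperature | Read-out: Baseline-normalized fluorescence change, percent of buffer-to-R-L3 range | Replicates: Each compound tested in duplicate | Technique: Kinetic thallium influx fluorescence with FluxOR dye, 10 s baseline, 110 s post-stimulus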
# [3] = target: Potassium voltage-gated channel subfamily KQT member 2 (Rattus norvegicus) (UniProt O88943); assay: rat KCNQ2 channel potentiation, selectivity assay for KCNQ1 potentiator project, KCNQ2-CHO-K1 cells (AID 493009;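 active means mean duplicate potentiation above the buffer control mean plus 5 SD of buffer wells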;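 further: assay conditions were tuned for KCNQ1 rather than KCNQ2 modulators; signal is max minus min fluorescence divided by baseline after thallium stimulus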); conditions: FluxOR thallium flux fluorescence, at 10 µM; stronger effect = higher value, scaled: buffer 0, activator control 100
# Chain of Potassium voltage-gated channel subfamily KQT member 2 (Rattus norvegicus) (O88943 whole entry, looked up): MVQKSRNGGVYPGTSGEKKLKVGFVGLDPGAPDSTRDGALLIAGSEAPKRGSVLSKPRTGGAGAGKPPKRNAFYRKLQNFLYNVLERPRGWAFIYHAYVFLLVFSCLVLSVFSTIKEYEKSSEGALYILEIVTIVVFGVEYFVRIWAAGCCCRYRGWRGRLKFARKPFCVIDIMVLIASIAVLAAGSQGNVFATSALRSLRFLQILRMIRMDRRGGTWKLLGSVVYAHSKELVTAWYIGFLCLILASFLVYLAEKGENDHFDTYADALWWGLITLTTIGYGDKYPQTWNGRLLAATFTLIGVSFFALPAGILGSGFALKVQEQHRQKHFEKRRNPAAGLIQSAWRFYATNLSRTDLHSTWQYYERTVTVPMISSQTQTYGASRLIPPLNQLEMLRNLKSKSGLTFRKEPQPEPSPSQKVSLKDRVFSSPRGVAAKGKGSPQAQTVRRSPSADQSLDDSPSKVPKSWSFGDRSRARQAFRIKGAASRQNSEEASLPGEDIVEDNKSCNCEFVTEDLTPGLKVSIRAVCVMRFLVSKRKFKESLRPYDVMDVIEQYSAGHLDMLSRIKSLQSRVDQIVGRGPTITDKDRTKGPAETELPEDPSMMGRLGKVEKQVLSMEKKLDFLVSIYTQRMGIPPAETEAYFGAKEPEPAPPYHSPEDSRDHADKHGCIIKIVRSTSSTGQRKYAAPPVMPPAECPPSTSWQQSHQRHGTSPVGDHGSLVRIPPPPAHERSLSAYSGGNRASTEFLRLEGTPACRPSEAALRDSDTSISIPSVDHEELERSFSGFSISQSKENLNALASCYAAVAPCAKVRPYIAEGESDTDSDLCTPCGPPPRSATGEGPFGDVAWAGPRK
# [4] = target: Potassium voltage-gated channel subfamily KQT member 1 (Homo sapiens) (UniProt P51787); assay: KCNQ1 channel current potentiators, confirmation, orthogonal assay for KCNQ1 potentiator project, IonWorks patch clamp, KCNQ1-CHO cells (AID 493184); conditions: automated patch clamp current, at 10 µM; stronger effect = higher value;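 on current potentiation: percent change of the same well's current before compound addition so 0% = no change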
# Outline: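 Material: KCNQ1-expressing CHO cells; doses: 10 µM final, single point; probe or stimulus: voltage step from -90 mV holding to +40 mV, 2,000 ms; signal: automated voltage clamp, amphotericin B perforated patch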
Structure (SMILES),outcome [1],outcome [2],outcome [3],outcome [4],activation [1],potentiation [2],potentiation [3],current potentiation [4]
O=C1CC(c2ccccc2)CC(O)=C1C=Nc1ccc(O)cc1 (stereo not given),inactive,inactive,inactive,inactive,–,–,–,–
Cc1ccc(S(=O)(=O)NN2C(=O)/C(=C/c3cccc(F)c3)SC2=S)cc1,–,–,–,–,176% (active),20.5% (active),152% (active),37.3% (active)
Oc1[nH]c2c(Cl)cc(Cl)cc2c1N=NC(=S)NCC1CCCO1 (stereo not given),–,–,–,inactive,346% (active),277% (active),454% (active),–
CN1CCN(CC/C=C2/c3ccccc3Sc3ccc(S(=O)(=O)N(C)C)cc32)CC1,inactive,inactive,inactive,inactive,–,–,–,–
COc1ccc(C(=O)CSc2nnc(CNC(=O)c3ccc(OC)cc3)n2C)cc1,inactive,–,inactive,inactive,–,21% (active),–,–
Cc1c(CN(C)C)c2c(n1C)C(=O)c1ccc(Br)cc1-2,–,–,–,inactive,146% (active),53% (active),159% (active),–
Cc1ccc(Sc2ccc(CN3CCCC3)cc2[N+](=O)[O-])cc1,inactive,inactive,inactive,inactive,–,–,–,–
CCn1c(=S)[nH]c2scc(-c3cccs3)c2c1=O,–,–,–,inactive,548% (active),246% (active),528% (active),–
CC(=O)/C=C1/C(=O)Nc2ccccc21,–,–,–,inactive,167% (active),63.5% (active),188% (active),–
COc1ccc(-n2c(=S)[nH]c3c(oc4ccccc43)c2=O)cc1,inactive,inactive,inactive,inactive,–,–,–,–
COc1ccc(CCNC(=O)c2c(C)nc3ccccn23)cc1,inactive,inactive,inactive,inactive,–,–,–,–
CCC(Cc1ccccc1)n1c(=S)[nH]c2ccccc2c1=O (stereo not given),inactive,–,inactive,inactive,–,19% (active),–,–
Cc1ccc2nc(NC(=S)NC(=O)c3cccs3)sc2c1,–,–,–,inactive,168% (active),66% (active),158% (active),–
Cc1cc(C=NCCO)c(C)n1-c1cc(Cl)ccc1Cl,inactive,inactive,inactive,inactive,–,–,–,–
Cc1[nH]n(-c2ccccc2)c(=O)c1/C=N/N(c1ccccc1)c1ccccc1,inactive,–,inactive,inactive,–,47% (active),–,–
Cn1cc(-c2nnnn2-c2ccccc2)c(=O)c2ccccc21,inactive,inactive,inactive,inactive,–,–,–,–
S=c1nc(-c2ccc(Br)cc2)[nH]c2ccccc12,–,–,–,inactive,572% (active),188% (active),538% (active),–
CSc1nc(Nc2ccc(Cl)cc2)c(C#N)c(=O)[nH]1,inactive,inactive,inactive,inactive,–,–,–,–
Cc1ccc(C2c3c(-c4ccccc4O)n[nH]c3C(=O)N2Cc2ccncc2)cc1 (stereo not given),inactive,inactive,inactive,inactive,–,–,–,–
O=C(NN=C1c2ccccc2-c2ccccc21)c1cccc(Br)c1,–,–,–,inactive,196% (active),42.5% (active),154% (active),–
O=C(NC(=S)Nc1ccccc1)c1csnn1,–,–,–,inactive,588% (active),260% (active),642% (active),–
Cc1ccc(/C(O)=C/C(=O)C(=O)NC23CC4CC(CC(C4)C2)C3)cc1,–,–,–,inactive,284% (active),167% (active),367% (active),–
CCOC(=O)c1c(NC(=S)NC(=O)c2ccco2)sc2c1CCCC2,inactive,inactive,inactive,inactive,–,–,–,–
S=c1nc(Cc2ccccc2)[nH]c2ccccc12,–,–,–,inactive,280% (active),110% (active),415% (active),–
Cc1ccccc1C([O-])=Nc1ccc[n+](-c2nc3ccccc3nc2NS(=O)(=O)c2ccccc2)c1,inactive,inactive,inactive,inactive,–,–,–,–
C=CCN(CC=C)C(=S)NC(=O)c1ccc(C)c(Br)c1,–,–,–,inactive,779% (active),270% (active),688% (active),–
CCc1ccc2c(c1)c(N=NC1=NC(=O)CS1)c(O)n2C,–,–,inactive,inactive,162% (active),30% (active),–,–
Cc1nn(CCc2nn[nH]n2)c2nc(-c3ccc(C4CCCCC4)cc3)cc(C(F)(F)F)c12,–,–,–,inactive,296% (active),58% (active),182% (active),–
CCN(CC)CCCNC(=O)c1[nH]c2ccccc2c1Sc1ccc(Cl)cc1,inactive,–,inactive,–,–,73% (active),–,29.6% (active)
Cc1cc(S(=O)(=O)N2CCOCC2)ccc1OCC(=O)NCc1ccccn1,inactive,inactive,inactive,inactive,–,–,–,–
